Measured values taken from ChEMBL document CHEMBL1123096, “Alpha-adrenoreceptor reagents. 3. Synthesis of some 2-substituted 1,4-benzodioxans as selective presynaptic alpha 2-adrenoreceptor antagonists” (J Med Chem, 1985).

Experiments:
[1] = target: T1, Adrenergic receptor alpha-1 (Rattus norvegicus) (UniProt P15823+P23944+P43140); assay: post-synaptic antagonist activity towards alpha-1 adrenergic receptor was determined. Concentration giving a dose response to phenylephrine (idazoxan=1) was reported.; assay type: functional
Outline: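 Rat anococcygeus, postsynaptic α1 antagonism. At least five phenylephrine concentration–response curves were run alone, then at least four with the antagonist present.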

[2] = target: T2, Adrenergic receptor alpha-1 (Rattus norvegicus, UniProt P15823+P23944+P43140); assay: Alpha-1 adrenergic receptor antagonist activity in a rat anococcygeus. Values ranges from 6.35-6.44; assay type: functional
T2 sequence (P15823 whole entry): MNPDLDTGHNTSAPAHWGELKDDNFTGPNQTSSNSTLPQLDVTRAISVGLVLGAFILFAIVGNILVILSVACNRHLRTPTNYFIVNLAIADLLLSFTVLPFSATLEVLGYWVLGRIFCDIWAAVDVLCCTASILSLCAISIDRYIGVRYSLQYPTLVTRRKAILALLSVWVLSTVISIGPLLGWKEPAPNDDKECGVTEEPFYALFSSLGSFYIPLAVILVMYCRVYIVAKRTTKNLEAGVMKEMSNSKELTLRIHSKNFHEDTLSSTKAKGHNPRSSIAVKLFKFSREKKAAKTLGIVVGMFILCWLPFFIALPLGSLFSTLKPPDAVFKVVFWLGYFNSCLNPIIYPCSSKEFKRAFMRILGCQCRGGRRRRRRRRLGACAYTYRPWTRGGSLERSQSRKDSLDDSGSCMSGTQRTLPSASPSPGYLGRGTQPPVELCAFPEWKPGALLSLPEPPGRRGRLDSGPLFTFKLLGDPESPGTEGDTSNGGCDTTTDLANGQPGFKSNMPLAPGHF
T2 sequence (P23944 whole entry): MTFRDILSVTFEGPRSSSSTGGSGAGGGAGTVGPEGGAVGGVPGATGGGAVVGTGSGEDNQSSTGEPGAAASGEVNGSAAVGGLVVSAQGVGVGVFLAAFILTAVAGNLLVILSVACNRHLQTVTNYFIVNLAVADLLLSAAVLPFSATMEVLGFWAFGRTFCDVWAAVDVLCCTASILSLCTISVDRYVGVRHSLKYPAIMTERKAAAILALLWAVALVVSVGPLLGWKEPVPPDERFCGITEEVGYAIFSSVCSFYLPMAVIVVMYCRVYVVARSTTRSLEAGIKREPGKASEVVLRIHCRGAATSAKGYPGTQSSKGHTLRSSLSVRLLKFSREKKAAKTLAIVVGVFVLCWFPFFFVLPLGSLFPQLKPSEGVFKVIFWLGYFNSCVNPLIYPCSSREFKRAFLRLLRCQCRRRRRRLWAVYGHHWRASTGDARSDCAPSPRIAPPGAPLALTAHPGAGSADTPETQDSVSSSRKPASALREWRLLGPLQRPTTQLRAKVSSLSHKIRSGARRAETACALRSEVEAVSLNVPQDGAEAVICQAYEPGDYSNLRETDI
T2 sequence (P43140 whole entry): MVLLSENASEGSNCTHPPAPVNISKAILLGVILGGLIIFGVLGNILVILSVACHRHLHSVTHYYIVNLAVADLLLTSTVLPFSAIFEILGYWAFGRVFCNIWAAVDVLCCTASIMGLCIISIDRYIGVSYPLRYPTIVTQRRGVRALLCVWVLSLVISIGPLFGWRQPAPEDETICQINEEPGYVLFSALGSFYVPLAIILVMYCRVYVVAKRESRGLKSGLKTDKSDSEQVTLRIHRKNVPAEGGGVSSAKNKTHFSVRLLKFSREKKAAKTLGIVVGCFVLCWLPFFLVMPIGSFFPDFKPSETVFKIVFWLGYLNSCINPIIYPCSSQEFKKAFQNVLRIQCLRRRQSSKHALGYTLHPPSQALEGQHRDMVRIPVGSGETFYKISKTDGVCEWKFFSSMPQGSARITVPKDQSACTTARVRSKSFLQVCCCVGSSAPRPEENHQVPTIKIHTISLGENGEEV

[3] = target: T3, Adrenergic receptor alpha-2 (Rattus norvegicus) (UniProt P22086+P19328+P22909); assay: Alpha-2 adrenergic receptor antagonist activity compared to idazoxan; assay type: functional
Outline: (§1)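 Vas deferens from rat or mouse; the mouse tissue was in Mg-free Krebs at 30 °C under 0.5 g tension, stimulated at 0.1 Hz, 3 ms, 100–140 V, giving a twitch of about 100 mg. […] Standard curves were run before and after the test curve.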

[4] = target: T3, Adrenergic receptor alpha-2 (Rattus norvegicus); assay: Presynaptic antagonist activity towards alpha-2 adrenergic receptor.; assay type: functional; outline: as §1
[5] = target: Adrenergic receptor alpha (Rattus norvegicus) (UniProt P15823+P23944+P43140+P22086+P19328+P22909); assay: Selectivity as ratio […] against alpha-2 receptor to that of alpha-1 receptor.; assay type: protein assay
[6] = target: T1, Adrenergic receptor alpha-1 (Rattus norvegicus); assay: Alpha-1 adrenergic receptor binding activity relative to idazoxan.; assay type: protein assay
[7] = target: T4, Adrenergic receptor alpha-2 (Rattus norvegicus, UniProt P22086+P19328+P22909); assay: Alpha-2 adrenergic receptor antagonist activity in a rat vas deferens assay. Values ranges from 8.54-8.87; assay type: functional, tissue-based
T4 sequence (P22086 whole entry): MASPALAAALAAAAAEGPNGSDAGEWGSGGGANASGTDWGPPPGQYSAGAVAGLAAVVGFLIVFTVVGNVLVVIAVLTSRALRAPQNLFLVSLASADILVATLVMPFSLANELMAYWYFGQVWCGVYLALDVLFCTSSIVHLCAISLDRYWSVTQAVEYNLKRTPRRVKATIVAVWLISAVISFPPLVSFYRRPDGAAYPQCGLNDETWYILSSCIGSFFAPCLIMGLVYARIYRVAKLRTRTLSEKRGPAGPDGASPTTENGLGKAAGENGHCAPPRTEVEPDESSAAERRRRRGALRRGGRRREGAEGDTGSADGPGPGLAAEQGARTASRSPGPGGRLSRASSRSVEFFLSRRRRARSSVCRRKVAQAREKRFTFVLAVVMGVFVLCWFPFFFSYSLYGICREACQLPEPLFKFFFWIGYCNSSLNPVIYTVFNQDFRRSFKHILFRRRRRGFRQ
T4 sequence (P19328 whole entry): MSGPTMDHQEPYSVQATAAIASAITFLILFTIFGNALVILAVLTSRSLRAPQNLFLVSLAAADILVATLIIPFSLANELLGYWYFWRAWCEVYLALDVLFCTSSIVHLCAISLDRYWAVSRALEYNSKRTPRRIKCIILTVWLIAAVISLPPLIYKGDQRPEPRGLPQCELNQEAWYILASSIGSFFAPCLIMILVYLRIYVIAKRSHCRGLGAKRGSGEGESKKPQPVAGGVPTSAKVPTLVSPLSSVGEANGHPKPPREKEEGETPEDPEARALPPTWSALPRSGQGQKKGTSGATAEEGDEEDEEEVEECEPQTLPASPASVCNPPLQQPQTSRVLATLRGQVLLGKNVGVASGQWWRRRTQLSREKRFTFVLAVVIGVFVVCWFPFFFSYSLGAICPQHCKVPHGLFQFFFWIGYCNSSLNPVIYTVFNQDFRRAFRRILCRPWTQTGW
T4 sequence (P22909 whole entry): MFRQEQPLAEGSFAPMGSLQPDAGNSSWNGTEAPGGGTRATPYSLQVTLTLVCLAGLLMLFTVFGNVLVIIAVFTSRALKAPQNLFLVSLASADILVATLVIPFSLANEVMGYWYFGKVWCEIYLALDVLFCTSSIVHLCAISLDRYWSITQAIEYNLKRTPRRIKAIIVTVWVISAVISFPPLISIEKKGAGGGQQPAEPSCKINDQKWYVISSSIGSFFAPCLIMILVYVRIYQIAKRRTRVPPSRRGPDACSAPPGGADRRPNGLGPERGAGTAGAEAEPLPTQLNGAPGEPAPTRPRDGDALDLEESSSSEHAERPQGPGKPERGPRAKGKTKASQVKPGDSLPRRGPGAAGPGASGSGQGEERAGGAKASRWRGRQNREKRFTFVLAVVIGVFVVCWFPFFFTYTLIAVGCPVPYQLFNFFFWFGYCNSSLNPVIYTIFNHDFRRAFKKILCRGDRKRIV

[8] = target: T2, Adrenergic receptor alpha-1; assay: Alpha-1 adrenergic receptor antagonist activity in a rat anococcygeus. Values ranges from 5.84-6.31; assay type: functional
[9] = target: T4, Adrenergic receptor alpha-2; assay: Alpha-2 adrenergic receptor antagonist activity in a rat vas deferens assay. Values ranges from […]; assay type: functional, tissue-based
Outline: (§2)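 pA2 at presynaptic α2-adrenoreceptors in field-stimulated rat vas deferens. Tissue was held in Krebs solution (NaCl 118 mM, KCl 4.7 mM, CaCl2 2.5 mM, KH2PO4 1.2 mM, MgSO4 0.6 mM, NaHCO3 25 mM, dextrose 11.1 mM) gassed with 95% O2/5% CO2 at 30 °C. Stimulation was 3-ms pulses, 40 V, 0.1 Hz, with contractions recorded isometrically. Twitches were inhibited by clonidine (110 nM).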

[10] = target: T4, Adrenergic receptor alpha-2; assay: Alpha-2 adrenergic receptor activity in a rat vas deferens assay. Values ranges from 8.25-9.35; assay type: tissue-based; outline: as §2
[11] = target: T2, Adrenergic receptor alpha-1; assay: Alpha-1 adrenergic receptor activity in a rat anococcygeus. Values ranges from 6.17-6.38
[12] = target: T4, Adrenergic receptor alpha-2; assay: Alpha-2 adrenergic receptor antagonist activity in a rat vas deferens assay. Values ranges from 8.31-8.44; assay type: functional; outline: as §2
[13] = target: T2, Adrenergic receptor alpha-1; assay: Alpha-1 adrenergic receptor antagonist activity in a rat anococcygeus. Values ranges from 6.63-6.78; assay type: functional
[14] = target: T2, Adrenergic receptor alpha-1; assay: Alpha-1 adrenergic receptor antagonist activity in a rat anococcygeus. Values ranges from 6.53-7.08; assay type: functional
[15] = target: T4, Adrenergic receptor alpha-2; assay: Alpha-2 adrenergic receptor activity in a rat vas deferens assay. Values ranges from 8.85-9.01; assay type: tissue-based; outline: as §2
[16] = target: T4, Adrenergic receptor alpha-2; assay: Alpha-2 adrenergic receptor antagonist activity in a rat vas deferens assay. Values ranges from 7.80-8.14; assay type: functional, tissue-based
[17] = target: T2, Adrenergic receptor alpha-1; assay: Alpha-1 adrenergic receptor antagonist activity in a rat anococcygeus. Values ranges from 5.19-5.44; assay type: functional
[18] = target: T1, Adrenergic receptor alpha-1 (Rattus norvegicus); assay: post-synaptic antagonist activity towards adrenergic receptor was determined. Concentration giving a dose response to phenylephrine (idazoxan=1) was reported.; assay type: functional
Outline: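 The agonist was phenylephrine, tested on isolated rat anococcygeus under 0.5 g initial tension. At least five phenylephrine dose-response curves were run alone, then at least four in the presence of the analogue.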

[19] = target: T2, Adrenergic receptor alpha-1; assay: Alpha-1 adrenergic receptor antagonist activity in a rat anococcygeus. Values ranges from 6.35-6.88; assay type: functional
[20] = target: T4, Adrenergic receptor alpha-2; assay: Alpha-2 adrenergic receptor antagonist activity in a rat vas deferens assay. Values ranges from 8.74-9.17; assay type: functional; outline: as §2
[21] = target: T2, Adrenergic receptor alpha-1; assay: Alpha-1 adrenergic receptor antagonist activity in a rat anococcygeus. Values ranges from 5.37-5.48; assay type: functional
[22] = target: T4, Adrenergic receptor alpha-2; assay: Alpha-2 adrenergic receptor antagonist activity in a rat vas deferens assay. Values ranges from 8.00-8.47; assay type: functional, tissue-based; outline: as §2
[23] = target: T2, Adrenergic receptor alpha-1; assay: Alpha-1 antagonist activity in a rat anococcygeus. Values ranges from 6.6-7.23; assay type: functional
[24] = target: T4, Adrenergic receptor alpha-2; assay: Alpha-2 adrenergic receptor antagonist activity in a rat vas deferens assay. Values ranges from 9.30-9.52; assay type: functional, tissue-based; outline: as §2
[25] = target: T4, Adrenergic receptor alpha-2; assay: Alpha-2 adrenergic receptor antagonist activity in a rat vas deferens assay. Values ranges from 8.42-9.51; assay type: functional; outline: as §2
[26] = target: T2, Adrenergic receptor alpha-1; assay: Alpha-1 adrenergic receptor antagonist activity in a rat anococcygeus. Values ranges from 6.50-6.62; assay type: functional

Row | Structure (SMILES) | Postsynaptic antagonist [1] | Relative potency [3] | potency relative to idazoxan [4] | Ratio [5] | Relative potency [6] | further results
1 | CCC1(C2=NCCN2)COc2ccccc2O1 (stereo not given) | 2.25 | 1.6 | 3 | 1.3 | 1.2 | pA2 [2]: 6.44; pA2 [7]: 8.87
2 | CCCOC1(C2=NCCN2)COc2ccccc2O1 (stereo not given) | 1 | 1.4 | 1.5 | 1.5 | 0.9 | pA2 [10]: 8.64; pA2 [11]: 6.26
3 | CC1(C2=NCCN2)COc2ccccc2O1.Cl (stereo not given) | – | 0.3 | 0.67 | 2.4 | 0.1 | pA2 [16]: 8.14; pA2 [17]: 5.44; Postsynaptic antagonist [18]: 0.28
4 | C=CCOC1(C2=NCCN2)COc2ccccc2O1 (stereo not given) | 6 | 2 | 2 | 0.3 | 1.7 | pA2 [25]: 8.81; pA2 [26]: 6.55

Continued, in another order:

Row | Postsynaptic antagonist [1] | Relative potency [3] | potency relative to idazoxan [4] | Ratio [5] | Relative potency [6] | Structure (SMILES) | further results
5 | 0.6 | 1.5 | 1 | 1.6 | 0.5 | CC(C)OC1(C2=NCCN2)COc2ccccc2O1 (stereo not given) | pA2 [8]: 6.01; pA2 [9]: 8.67
6 | 2.2 | 0.7 | 1.6 | 0.7 | 2.4 | CCCCOC1(C2=NCCN2)COc2ccccc2O1 (stereo not given) | pA2 [12]: 8.37; pA2 [13]: 6.7
7 | 7 | 2.6 | 5.9 | 0.8 | 2.6 | CCOC1(C2=NCCN2)COc2ccccc2O1.Cl (stereo not given) | pA2 [14]: 6.74; pA2 [15]: 8.92
8 | 3.2 | 2.6 | 4.8 | 1.5 | 1.7 | CCCC1(C2=NCCN2)COc2ccccc2O1 (stereo not given) | pA2 [19]: 6.56; pA2 [20]: 8.92
9 | 0.07 | 0.5 | 0.4 | 5.7 | 0.1 | C=C(C)C1(C2=NCCN2)COc2ccccc2O1.Cl (stereo not given) | pA2 [21]: 5.42; pA2 [22]: 8.21
10 | 4 | 8.1 | 11 | 2.8 | 4 | COC1(C2=NCCN2)COc2ccccc2O1 (stereo not given) | pA2 [23]: 6.91; pA2 [24]: 9.41
